In assay [1] the test system is Leishmania donovani. Nature of the assay: Antileishmanial activity against Leishmania donovani MHOM/SD/75/1246/130 axenic amastigotes infected in mouse J774A.1 cells after 72 hrs by Draq5 staining based assay. The format is functional, organism-based. The conditions noted are these: MHOM/SD/75/1246/130, J774.A1, 72 h. In short, it runs like this: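 Amastigotes grown axenically at 37 °C in RPMI 1640, pH 5.5, with Hepes, MES, hemin, xanthine, Tween-80 and 20% heat-inactivated FBS. Parasites added 10:1 to 2000 J774A.1 macrophages per well, 24 h at 37 °C, 5% CO2, then extracellular parasites washed off. Compounds from 10 μg/mL, 1:2 serial dilution, 72 h. Fixed in 2% paraformaldehyde, Draq5 stain, imaged; amastigotes per 500 macrophages counted for IC50.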

Assay [2] deals with Enterobacter. As to the kind of experiment: Antibacterial activity against drug-resistant Enterobacter. The format is functional, organism-based.
Assay [3] concerns Acinetobacter baumannii. Nature of the assay: Antibacterial activity against drug-resistant Acinetobacter baumannii. The assay is classed as functional, organism-based.
The subject of assay [4] is A549. As to the kind of experiment: Cytotoxicity against human A549 cells after 72 hrs by CellTiter 96 AQueous one solution cell proliferation assay. The assay is classed as cell-based. The conditions noted are these: A549, 72 h. The method, boiled down: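 A549 cells seeded at 1440 cells/well in F12K with 10% FBS and 1% penicillin–streptomycin, with compounds in doubling dilutions from 50 μg/mL final. Incubated 72 h at 37 °C, 5% CO2. MTS added 4 h before the end, OD read at 490 nm. Controls were cells with media and media alone.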

Assay [5] concerns Staphylococcus aureus. As to the kind of experiment: Antibacterial activity against drug-resistant Staphylococcus aureus. The assay is classed as functional, organism-based.
The test system of assay [6] is Clostridioides difficile. As to the kind of experiment: Antibacterial activity against Clostridium difficile. The format is functional, organism-based.
Assay [7] concerns Klebsiella pneumoniae. Nature of the assay: Antibacterial activity against drug-resistant Klebsiella pneumoniae. The format is functional, organism-based.
Assay [8] deals with Pseudomonas aeruginosa. As to the kind of experiment: Antibacterial activity against drug-resistant Pseudomonas aeruginosa. The assay is classed as functional, organism-based.
Assay [9] relates to Naegleria fowleri. Nature of the assay: […] activity against Naegleria fowleri. The format is functional, organism-based.
For assay [10], the system named is Enterococcus faecium. As to the kind of experiment: Antibacterial activity against drug-resistant Enterococcus faecium. The format is functional, organism-based.

Molecules are shown by their SMILES. The source made the active and inactive calls. No cut-off for these calls is given here.

Usually IC50 stands for the midpoint of a concentration-inhibition curve. Lower therefore signals greater potency.

For `C=C(C)[C@@H]1CC(=O)[C@H]2[C@H](C1)[C@@H]1C(=O)O[C@@H]3C[C@]4(C)O[C@H]2C(=O)[C@@H]4[C@H]13`, the IC50 was 4.4 µM in assay [1] and over 50 µM in assay [4]. In addition, the result in assay [2], in assay [3], in assay [5], in [6], in assay [7] and in assay [8] was inactive. Besides, the result in [9] and in assay [10] was inactive.

The molecule `CCCCCCCCCCCCCCCCOP(=O)([O-])OCC[N+](C)(C)C` [MILTEFOSINE] came in with an IC50 in [1] of 6.2 µM.

For `C=C(C)[C@@H]1/C=C/[C@]23O[C@H]2[C@H](C[C@@]2(C)O[C@@H]2C2=CC(C=O)=C(C1)O2)OC3=O`, the figures for the 50% inhibitory concentration (IC50) in assay [1] and in assay [4] were over 28 µM and over 50 µM, respectively. Besides, the outcome in assay [2], in assay [3], in [5], in [6], in assay [7] and in assay [8] was inactive. For the same molecule, the result in [9] and in [10] was inactive.

As for `C=C(C)[C@@H]1C/C=C2\C(=O)O[C@@H](C[C@@]3(C)O[C@@H]3C3=CC(C=O)=C(C1)O3)[C@@H]2OC(C)=O`, the results for the half-inhibitory concentration (IC50) in assay [1] and in assay [4] were 8.8 µM and over 50 µM, respectively. Besides, the outcome in assay [2], in [3], in [5], in assay [6], in assay [7] and in [8] was inactive. Moreover, the outcome in [9] and in assay [10] was inactive.

For the molecule `C=C(C)[C@@H]1CCC2=C[C@H](C[C@@]3(C)O[C@@H]3C3=CC(C=O)=C(C1)O3)OC2=O`, the results for the IC50 in assay [1] and in [4] were 1.9 µM and over 50 µM, respectively. In addition, the outcome in assay [2], in [3], in assay [5], in assay [6], in assay [7] and in assay [8] was inactive. In addition, the result in assay [9] and in assay [10] was inactive.

Take `C=C(C)[C@H]1CC2=C(C=O)C=C(O2)[C@H]2O[C@]2(C)C[C@H]2C=C(C(=O)O2)[C@@H](OC(C)=O)C1`: the IC50 in assay [1] is 8.8 µM; in assay [4] it was over 50 µM. The outcome in assay [2], in assay [3], in assay [5], in [6], in assay [7] and in assay [8] was inactive. Besides, the result in assay [9] and in assay [10] was inactive.

As to `C=C(C)[C@@H]1/C=C/[C@]23O[C@H]2[C@H](C[C@](C)(O)[C@@H](OC(C)=O)C2=CC(C=O)=C(C1)O2)OC3=O`, the values for the IC50 in assay [1] and in [4] were 12 µM and over 50 µM, respectively. In addition, the result in assay [2], in assay [3], in assay [5], in assay [6], in assay [7] and in assay [8] was inactive. In addition, the outcome in assay [9] and in assay [10] was inactive.

For the molecule `C=C(C)[C@H]1CC2=C(C=O)C=C(O2)[C@H]2O[C@]2(C)C[C@@H]2OC(=O)/C(=C\[C@H]1OC(C)=O)[C@H]2OC(C)=O`, the IC50 in [1] is 8.5 µM; in assay [4], over 50 µM. The outcome in [2], in [3], in assay [5], in [6], in assay [7] and in [8] was inactive. Besides, the outcome in assay [9] and in assay [10] was inactive.

Source of the values: ChEMBL document CHEMBL4130600, “Keikipukalides, Furanocembrane Diterpenes from the Antarctic Deep Sea Octocoral Plumarella delicatissima” (J Nat Prod, 2018).
